Experimental data taken from ChEMBL document CHEMBL1133696, “Development of a lead inhibitor for the A16V+S108T mutant of dihydrofolate reductase from the cycloguanil-resistant strain (T9/94) of Plasmodium falciparum” (J Med Chem, 2000).

Key:
[1] = biological target: Bifunctional dihydrofolate reductase-thymidylate synthase (Plasmodium falciparum K1) (UniProt P13922); assay: Selectivity ratio of growth inhibition against Plasmodium falciparum TM4/8.2(wild-type) and T9/94(mutant); format: functional
Plasmodium falciparum [2] = assay: (§1) Growth inhibition (IC50) against Plasmodium falciparum wild-type TM4/8.2; format: functional, organism-based
Method in brief: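 TM4/8.2 clone (wild-type DHFR) grown in human erythrocytes, RPMI 1640 with 25 mM HEPES pH 7.4, 0.2% NaHCO3, gentamicin, 10% human serum, 37 °C, 3% CO2. Drug from DMSO (final 0.1%), 1.5% cell suspension at 1-2% parasitemia; [3H]-hypoxanthine added after 24 h, a further 18-24 h incubation. IC50 from sigmoidal incorporation-versus-concentration curve.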

[3] = biological target: Bifunctional dihydrofolate reductase-thymidylate synthase (Plasmodium falciparum K1) (UniProt P13922); assay: Ratio of inhibitory constant of mutant by wild-type DHFRs of Plasmodium falciparum
[4] = biological target: Bifunctional dihydrofolate reductase-thymidylate synthase (Plasmodium falciparum K1) (UniProt P13922); assay: Evaluated for activity of relative to Cycloguanil
Plasmodium falciparum [5] = assay: Inhibition of Plasmodium falciparum T9/94 mutant; format: functional, organism-based
Method in brief: (§2)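 Parasites kept in human erythrocytes in RPMI 1640 with 25 mM HEPES pH 7.4, 0.2% NaHCO3, gentamicin and 10% human serum, at 37 °C under 3% CO2. Clones used were TM4/8.2 (wild-type DHFR) and T9/94 RC17 (A16V+S108T). Drug dilutions were made from DMSO stocks, final DMSO 0.1%, and added to a 1.5% cell suspension at 1-2% parasitemia. After 24 h, 0.25 µCi [3H]-hypoxanthine was added for a further 18-24 h, then scintillation counting. IC50 taken from a sigmoidal curve.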

[6] = biological target: Bifunctional dihydrofolate reductase-thymidylate synthase (Plasmodium falciparum K1) (UniProt P13922); assay: Evaluated for activity of compound relative to Cycloguanil
[7] = biological target: T1, Bifunctional dihydrofolate reductase-thymidylate synthase (Plasmodium falciparum K1, UniProt P13922, A16V/S108T); assay: Inhibition constant (Ki mut) against A16V+S108T Mutant DHFRs of Plasmodium falciparum
[8] = biological target: T1, Bifunctional dihydrofolate reductase-thymidylate synthase; assay: Evaluated for inhibition constant (Ki mut) against A16V+S108T Mutant dihydrofolate reductase of Plasmodium falciparum
[9] = Selectivity ratio of growth inhibition values of wild-type (TM4/8.2) and mutant (T9/94) clones of Plasmodium falciparum
Method in brief: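 Clones TM4/8.2 (wild-type DHFR) and T9/94 RC17 (A16V+S108T) grown in human erythrocytes in RPMI 1640 with 25 mM HEPES pH 7.4 and 10% human serum, 37 °C, 3% CO2. 1.5% cell suspension at 1-2% parasitemia with drug in 0.1% DMSO final for 24 h, then [3H]-hypoxanthine 18-24 h. IC50 taken from sigmoidal curves; ratio is T9/94 IC50 over TM4 IC50.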

Plasmodium falciparum [10] = assay: as §1; format: functional, organism-based; method in brief: as §2; remark: listed apart in the source

T1 sequence (P13922 whole entry, looked up, stated change not applied): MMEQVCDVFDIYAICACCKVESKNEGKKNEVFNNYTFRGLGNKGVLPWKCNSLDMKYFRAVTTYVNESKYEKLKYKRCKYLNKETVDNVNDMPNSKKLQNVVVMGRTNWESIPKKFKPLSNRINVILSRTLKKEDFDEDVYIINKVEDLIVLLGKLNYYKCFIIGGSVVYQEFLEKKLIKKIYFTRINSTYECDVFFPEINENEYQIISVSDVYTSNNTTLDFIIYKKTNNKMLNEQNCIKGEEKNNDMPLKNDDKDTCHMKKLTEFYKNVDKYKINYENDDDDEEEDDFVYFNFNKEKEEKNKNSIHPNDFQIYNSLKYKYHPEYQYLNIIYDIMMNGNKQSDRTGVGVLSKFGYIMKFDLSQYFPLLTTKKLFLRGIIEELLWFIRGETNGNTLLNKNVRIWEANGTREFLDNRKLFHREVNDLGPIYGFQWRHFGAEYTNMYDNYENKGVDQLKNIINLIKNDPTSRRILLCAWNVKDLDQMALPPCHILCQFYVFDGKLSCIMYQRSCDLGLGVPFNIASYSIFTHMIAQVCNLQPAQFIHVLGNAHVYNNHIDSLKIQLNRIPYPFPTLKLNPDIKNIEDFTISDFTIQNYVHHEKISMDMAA
Sequence of Bifunctional dihydrofolate reductase-thymidylate synthase (Plasmodium falciparum K1) (P13922 whole entry, looked up): as the sequence (P13922 whole entry, looked up, stated change not applied) above

SMILES	IC50 ratio [1]	IC50 (Plasmodium falciparum [2]) [nM]	Ratio [3]	Relative activity [4]	IC50 (Plasmodium falciparum [5]) [nM]	Relative activity [6]	Ki [7] [nM]	Ki [8] [nM]	IC50 ratio [9]	IC50 (Plasmodium falciparum [10]) [nM]
Cc1ccc(N2C(N)=NC(N)=NC2C)cc1 (centres undefined)	1	462	7.9	15	464	0.14	185			
CC1(C)N=C(N)N=C(N)N1c1cccc(Cl)c1		60			298					
NC1=NC(c2ccccc2)N(c2ccc(Br)cc2)C(N)=N1 (centres undefined)	3.86	47	31	1.9	180	0.07		90		
CCCCC1N=C(N)N=C(N)N1c1ccc(Cl)cc1 (centres undefined)		111	45	2.5	250	0.1		167	2.25	
CC1(C)N=C(N)N=C(N)N1c1ccccc1	0.82	546	69	13	445	1.05	1380			
CCC1N=C(N)N=C(N)N1c1ccc(C)cc1 (centres undefined)	1.89	273	22	3.9	517	0.1	128			
CCCC1N=C(N)N=C(N)N1c1ccc(Cl)cc1 (centres undefined)	5.62	65	23	3.1	365	0.08		107		
CC(C)(C)C1N=C(N)N=C(N)N1c1ccc(Cl)cc1 (centres undefined)		2910			2820	63	82700			
NC1=NCN(c2ccc(Cl)cc2)C(N)=N1	0.33	952	26	16	313	0.5		646		
CCC1N=C(N)N=C(N)N1c1ccc(Cl)cc1 (centres undefined)	12.2	40	52	2.4	486	0.14	189			
NC1=NC(c2ccccc2)N(c2cccc(Cl)c2)C(N)=N1 (centres undefined)	0.05	455	0.9	7.8	24	0.008		10		
NC1=NC(c2ccccc2)N(c2ccc(Cl)cc2)C(N)=N1 (centres undefined)		27		3	44	0.04		49		
NC1=NCN(c2ccccc2)C(N)=N1	0.03	11600	1.8	220	356	0.4	585			
CCC1N=C(N)N=C(N)N1c1ccc(Br)cc1 (centres undefined)	3.24	132	37	1.8	220	0.15	202			
CCCC1N=C(N)N=C(N)N1c1ccc(Br)cc1 (centres undefined)	3.97	63	49	1.7	250	0.1		127		
CC1N=C(N)N=C(N)N1c1ccc(Cl)cc1 (centres undefined)	1	348	31	2.7	347	0.09	127			
CC1N=C(N)N=C(N)N1c1ccc(Cl)c(Cl)c1 (centres undefined)	0.54	35	12.7	0.9	19	0.014	17.8			
CC1(C)N=C(N)N=C(N)N1c1ccc(Cl)cc1 [CYCLOGUANIL]	60.8		876	1	2430	1	1310			40
CC(C)C1N=C(N)N=C(N)N1c1ccc(Cl)cc1 (centres undefined)	0.97	2910	25	40.3	2820	1.2	1540			
CC(C)C1N=C(N)N=C(N)N1c1ccc(Br)cc1 (centres undefined)	1.14	638	40	20	725	0.9	1200			
CC1N=C(N)N=C(N)N1c1cccc(Cl)c1 (centres undefined)					28					
Cc1ccc(N2C(N)=NC(N)=NC2C(C)C)cc1 (centres undefined)	0.42	8220	8.7	111	3450	1.11	1460			
CC1(C)N=C(N)N=C(N)N1c1ccc(F)cc1	3.4	294	355	3	1000	1.2	1630			
CC1N=C(N)N=C(N)N1c1ccc(Br)cc1 (centres undefined)	2.1	132	35	3.8	277	0.15	202			
NC1=NCN(c2ccc(F)cc2)C(N)=N1	0.03	9660	1.7	180	312	0.4	469			
NC1=NC(c2ccccc2)N(c2ccc(Cl)c(Cl)c2)C(N)=N1 (centres undefined)		40			29					
CCCC1N=C(N)N=C(N)N1c1ccc(C)cc1 (centres undefined)	0.91	167	14	9.1	152	0.14	188			
CC1(C)N=C(N)N=C(N)N1c1ccc(Br)cc1	89	31	1770	0.7	2760	1.5	1950			
Cc1ccc(N2C(N)=NC(N)=NC2c2ccccc2)cc1 (centres undefined)	0.29	136	22	5.1	39	0.13		170		
Cc1ccc(N2C(N)=NC(N)=NC2(C)C)cc1		65			3620					
